Source: the array DNA melting data of Ke et al. (doi:10.1101/2024.01.08.574731)

Key:
[1] = folding enthalpy; higher = less favourable; fluorescence melt of hairpins on a sequencing array, two-state fit; conditions: sodium 0.088 M
In short: (§1)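 Melting temperature and folding enthalpy were obtained by bootstrapped two-state fitting. Fits used Cy3 fluorescence of library hairpins with annealed Cy3 and quencher oligos on a sequenced MiSeq flow cell, imaged in 50 mM Na-HEPES pH 8.0, 25 mM NaCl in 2.5 °C steps up to 60 °C and normalised to pre-quench Cy3 and control constructs. Four replicates were combined by inverse-variance weighting, and fitted temperatures were raised by 9.35 °C to match UV melts.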

[2] = melting temperature; fluorescence melt of hairpins on a sequencing array, two-state fit, raised by 9.35 °C to match UV melts; conditions: sodium 0.088 M
In short: as §1

| Sequence | folding enthalpy [1] [kcal/mol] | Tm [2] [°C] |
| --- | --- | --- |
| GATATCGGAAACGATACC (.(((((....))))).) | -17.3 | 33.7 |
| GCAACTGAAAAGTTGC ((((((....)))))) | -36.6 | 62.5 |
| GGATAGGGAAACCCATCC ((((.((....)).)))) | -29.4 | 39.8 |
| GTCGACGGAAACGTTGAC (((.(((....))).))) | -45.5 | 56.3 |
| GCTCTGCGAAAGCCCAGC (((..((....))..))) | -9.22 | 30.5 |
| GGATACGAAAGTATTTCC ((((((....)))..))) | -24.9 | 28.1 |
| GGTCTAACGAAAGTTACC (((..(((....)))))) | -10.2 | 25.5 |
| GATCGTAAAACGATC ((((((...)))))) | -36.7 | 54.4 |
| GATCTTGGTAAAGATC ((((((....)))))) | -41.3 | 53.5 |
| GCGCCGCGAAAGCCACGC (((..((....))..))) | -17.4 | 50.1 |
| GAAGTCCGAAAGGATTC (((.(((....)))))) | -14.1 | 33.8 |
| GTATTCGGAAACGAACAC ((.((((....)))).)) | -25.9 | 34.3 |
| GGACAGGAAACTGTCC ((((((....)))))) | -43 | 62.8 |
| CGGACGGAAACGTTGCCG ((((((....)))..))) | -15.7 | 37.8 |
| GATCCATGGTGGATC ((((((...)))))) | -36 | 50.6 |
| GCGGTTCGAAAGAACGC (((.(((....)))))) | -26.8 | 61.2 |
| GGAGACGAAAGTCCTCC ((((((....))).))) | -25 | 48.7 |
| GCTATACCGAAAGGTAGC (((..(((....)))))) | -17 | 40 |
| CGGGCGGAAACGCCACCG ((((((....)))..))) | -9.3 | 42.4 |
| GTAACACGAAAGTGATAC (((.(((....))).))) | -25.5 | 46.8 |
| GTCTAACGAAAGTTGAC (((.(((....)))))) | -24.9 | 43.6 |
| GATCCCAGCTGGGATC ((((((....)))))) | -46.9 | 62.3 |
| GAGCATGGAAACATGCTC (((((((....))))))) | -37.1 | 67.5 |

| Sequence | folding enthalpy [1] [kcal/mol] | Tm [2] [°C] |
| --- | --- | --- |
| GTCCGTCCGAAAGGAGAC (((..(((....)))))) | -11.8 | 29.1 |
| GATCGGGATCCCGATC ((((((....)))))) | -50.5 | 59.5 |
| GCTAAGCGAAAGCTTTGC ((.((((....)))).)) | -30.6 | 59.5 |
| GAAGGAGGAAACTCCTCC (.(((((....))))).) | -12.7 | 40.9 |
| GGGGTCCGAAAGGATCCC (((.(((....))).))) | -36 | 67.9 |
| GTGCAGGCGAAAGCCCAC (((..(((....)))))) | -10.8 | 48.9 |
| CGAACGGAAACGTTTCG ((((((....))).))) | -26.2 | 46.1 |
| GCACGGCGAAAGCACTGC (((..((....))..))) | -20.1 | 40.5 |
| GCTTCCCGAAAGGGTAGC (((.(((....))).))) | -33.9 | 56.4 |
| GATCGTCGCACGATC ((((((...)))))) | -37.9 | 58.2 |
| GGCCCTGGAAACAGAGCC (((.(((....))).))) | -41.2 | 48.7 |
| GATCCCTAAGGGGATC ((((((....)))))) | -35.2 | 61.1 |
| GGGGAGGGAAACCTCTCC ((.((((....)))).)) | -34.1 | 51.8 |
| GTATAAGGAAACTTGTAC (((.(((....))).))) | -17.1 | 31.5 |
| GGCCTCGAAAGAGCTGCC ((((((....)))..))) | -24 | 45 |
| GTGCGGGGAAACCCGTAC ((.((((....)))).)) | -27.4 | 59.1 |
| GATCTGAACCCAGATC ((((((....)))))) | -28.8 | 46.1 |
| GCTCCGTCGAAAGACAGC (((..(((....)))))) | -15 | 32.4 |
| GCGTAGCGAAAGCCAGGC ((.(.((....)).).)) | -5.07 | 31.1 |
| GCTAGGCGAAAGCCCCGC ((..(((....)))..)) | -7.78 | 32.6 |
| GATCTCAACGAGATC ((((((...)))))) | -35.5 | 55.8 |
| GCCACGGGAAACTGTGGC (((((.(....).))))) | -43.2 | 63.2 |
| GTGATCACGAAAGTGCAC (((..(((....)))))) | -12.5 | 30.7 |

| Sequence | folding enthalpy [1] [kcal/mol] | Tm [2] [°C] |
| --- | --- | --- |
| GCAGTGCGAAAGCATGC (((.(((....)))))) | -20.4 | 58.7 |
| GAACTGGCGAAAGCCTTC (((..(((....)))))) | -6.15 | 19.7 |
| GTTAGGGAAACCTAAC ((((((....)))))) | -30.8 | 48.4 |
| GCATGTACGAAAGTATGC (((..(((....)))))) | -29.3 | 43.8 |
| GTGAAAGGAAACCTTCAC (((((.(....).))))) | -27 | 36.5 |
| GGATTCGAAAGAACTCC ((((((....))).))) | -22 | 36 |
| GCGGCGAACCGC ((((....)))) | -18.9 | 56.9 |
| GACCCCGCGAAAGCGGTC (((..(((....)))))) | -5.92 | 28 |
| GCGTTCGGAAACAAACGC (((((.(....).))))) | -34.6 | 47.9 |
| GTGCAGGGAAACTTGCAC (((((.(....).))))) | -40.7 | 52.5 |
| GCGTTAGGAAACTAGCGC (((.(((....))).))) | -46.9 | 52.4 |
| GTGGTCGAAAGACTTCAC ((((((....)))..))) | -15.2 | 31.9 |
| GTTCGCGGAAACGCGGAC ((.((((....)))).)) | -26.6 | 60.7 |
| GTGGGCGAAAGCCGGCAC ((((((....)))..))) | -12.1 | 45.8 |
| GCAACGCGAAAGCCTCGC ((.(.((....)).).)) | -7.26 | 30.9 |
| GCCCAAGGAAACTTAGGC (((.(((....))).))) | -21.9 | 35.4 |
| GCATTCGAAAGAAAATGC ((((((....)))..))) | -24.8 | 34.6 |
| GCCAACACGAAAGTGGGC (((..(((....)))))) | -24.9 | 52.7 |
| GCCGGGGGAAACCTCGGC ((((.((....)).)))) | -37.9 | 66.7 |
| GATCAGAGCTCTGATC ((((((....)))))) | -53 | 54.1 |
| GCTTACGAAAGTACGAGC ((((((....)))..))) | -20.3 | 32.1 |
| GGGTTCCCGAAAGGGCCC (((..(((....)))))) | -18.6 | 47.7 |
| GTGAAACGAAAGTTCAC (((.(((....)))))) | -18.3 | 47.6 |

| Sequence | folding enthalpy [1] [kcal/mol] | Tm [2] [°C] |
| --- | --- | --- |
| GATCAGGTACCTGATC ((((((....)))))) | -40.6 | 58.8 |
| GGATGCTCGAAAGAGTCC (((..(((....)))))) | -12.1 | 29.1 |
| GCGAATGGAAACGTTCGC (((((.(....).))))) | -38.4 | 56.7 |
| GTTAGACCGAAAGGTAAC (((..(((....)))))) | -11.2 | 30.2 |
| GGGCCAGGAAACTGACCC (((.(((....))).))) | -40 | 50.4 |
| GAATTAGGAAACTAGTTC (((.(((....))).))) | -16.8 | 27.1 |
| GCGGAATCGAAAGATCGC (((..(((....)))))) | -25.8 | 45.5 |
| GATCTCTTAAGAGATC ((((((....)))))) | -37.3 | 54.2 |
| GTTCGAGCGAAAGCTAAC (((..(((....)))))) | -7.3 | 24.6 |
| GGAATCGAAAGATGGTCC ((((((....)))..))) | -8.55 | 25.8 |
| GTTGAGACGAAAGTCAAC (((..(((....)))))) | -15.6 | 38.4 |
| GAACGGACGAAAGTCTTC (((..(((....)))))) | -7.13 | 20.7 |
| GACGTGGGAAACCACGTC (((((((....))))))) | -37.1 | 68.8 |
| GTACACGAAAGTGCTAC ((((((....))).))) | -15.9 | 39.9 |
| GATCTGGTTTCAGATC ((((((....)))))) | -35.9 | 51.1 |
| GGGGAGACGAAAGTCCCC (((..(((....)))))) | -29.6 | 58.1 |
| GCCTATGCGAAAGCAGGC (((..(((....)))))) | -23.1 | 54 |
| GATCACGCATGTGATC ((((((....)))))) | -43.1 | 67.3 |
| GATACCCGAAAGGGATC (((.(((....)))))) | -16.1 | 42.1 |
| GTCATCGAAAGATCGAC ((((((....))).))) | -22.1 | 35.7 |
| GGAAGCGAAAGCTGCTCC ((((((....)))..))) | -11.8 | 37.9 |
| GATCCTGTTTAGGATC ((((((....)))))) | -44.3 | 52.6 |
| GAACCCGAAAGGGCCTTC ((((((....)))..))) | -14.2 | 34.6 |
